# Columns and labels:
# [1] = biological target: T1, Amine oxidase [flavin-containing] A (Homo sapiens, UniProt P21397); experiment: Inhibition of human recombinant MAOA expressed in BTI-TN-5B1-4 cells assessed as effect on H2O2 production from para-tyramine by fluorimetric method; assay type: cell-based
# T1 sequence (P21397 whole entry): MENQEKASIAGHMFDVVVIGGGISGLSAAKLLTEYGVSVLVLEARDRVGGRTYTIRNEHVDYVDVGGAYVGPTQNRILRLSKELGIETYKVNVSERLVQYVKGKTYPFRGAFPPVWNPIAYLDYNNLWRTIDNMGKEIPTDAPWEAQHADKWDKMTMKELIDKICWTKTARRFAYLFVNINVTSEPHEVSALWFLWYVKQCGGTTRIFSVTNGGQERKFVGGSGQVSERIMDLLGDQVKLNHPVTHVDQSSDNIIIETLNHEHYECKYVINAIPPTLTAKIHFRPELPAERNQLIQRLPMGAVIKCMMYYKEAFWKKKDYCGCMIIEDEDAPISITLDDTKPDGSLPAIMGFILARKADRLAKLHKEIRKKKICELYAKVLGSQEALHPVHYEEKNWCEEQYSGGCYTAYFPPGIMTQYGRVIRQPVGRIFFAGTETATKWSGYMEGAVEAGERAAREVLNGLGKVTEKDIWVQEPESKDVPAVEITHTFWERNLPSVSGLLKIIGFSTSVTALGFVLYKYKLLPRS
# [2] = biological target: T1, Amine oxidase [flavin-containing] A; experiment: Inhibition of human recombinant MAOA expressed in BTI-TN-5B1-4 cells assessed as effect on H2O2 production from para-tyramine at 100 uM by fluorimetric method; assay type: cell-based
# Method in brief: (§1)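 Enzyme and test drug were preincubated 15 min at 37 °C in 0.05 M sodium phosphate, pH 7.4. Final 1 mM p-tyramine, 200 µM Amplex Red and 1 U/mL HRP were then added. Resorufin fluorescence (ex 545/em 590 nm) was read over 15 min, minus enzyme-free background. Top concentration tested was 100 µM.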
# Homo sapiens = species on record: Homo sapiens; experiment: Selectivity index, ratio of IC50 for human recombinant MAOA to IC50 for human recombinant MAOB
# [3] = biological target: T2, Amine oxidase [flavin-containing] B (Homo sapiens, UniProt P27338); experiment: Inhibition of human recombinant MAOB expressed in BTI-TN-5B1-4 cells assessed as effect on H2O2 production from para-tyramine at 100 uM by fluorimetric method; assay type: cell-based; method in brief: as §1
# T2 sequence (P27338 whole entry): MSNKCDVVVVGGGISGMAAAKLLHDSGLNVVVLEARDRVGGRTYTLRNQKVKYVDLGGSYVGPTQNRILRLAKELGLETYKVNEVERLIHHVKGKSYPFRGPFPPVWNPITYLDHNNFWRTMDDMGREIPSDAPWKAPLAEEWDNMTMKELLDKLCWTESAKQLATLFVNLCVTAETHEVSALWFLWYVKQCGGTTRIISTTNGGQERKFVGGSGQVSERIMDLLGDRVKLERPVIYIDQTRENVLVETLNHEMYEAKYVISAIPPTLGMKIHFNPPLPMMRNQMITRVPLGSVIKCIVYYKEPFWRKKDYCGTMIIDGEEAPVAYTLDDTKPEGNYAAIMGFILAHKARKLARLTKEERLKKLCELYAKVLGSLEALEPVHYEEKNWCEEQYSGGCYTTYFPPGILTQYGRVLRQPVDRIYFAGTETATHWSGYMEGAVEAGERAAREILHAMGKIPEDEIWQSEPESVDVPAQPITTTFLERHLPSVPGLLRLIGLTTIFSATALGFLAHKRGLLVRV
# [4] = biological target: T2, Amine oxidase [flavin-containing] B; experiment: Inhibition of human recombinant MAOB expressed in BTI-TN-5B1-4 cells assessed as effect on H2O2 production from para-tyramine at 1 mM by fluorimetric method; assay type: cell-based
# Method in brief: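 Drugs preincubated with enzyme 15 min, 37 °C, 0.05 M sodium phosphate pH 7.4. Amplex Red 200 µM, HRP 1 U/mL, p-tyramine 1 mM (final) added. Resorufin fluorescence (ex 545/em 590 nm) read over 15 min at 37 °C, enzyme-free background subtracted.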
SMILES,IC50 [1],IC50 [2],further results
Cc1cccc(Cl)c1NC(=O)c1cc2ccc(OCc3ccccc3)cc2oc1=O,49.7 µM,,
O=C(Nc1c(F)c(F)nc(F)c1F)c1cc2ccccc2oc1=O,11.4 µM,,
COc1cc(NC(=O)c2cc3ccc(OCc4ccc(F)cc4)cc3oc2=O)cc(OC)c1,52.6 µM,,
CC(C)NC(=O)c1cc2ccc(OCc3ccccc3)cc2oc1=O,63.5 µM,,Ratio IC50 (Homo sapiens): < 0.63; IC50 [3]: Not Active
O=C(c1cc2ccccc2oc1=O)N(c1ccccc1)c1ccccc1,,Not Active,IC50 [3]: Not Active
O=C(NNc1ccccc1)c1cc2ccc(OCc3ccccc3)cc2oc1=O,41.4 µM,,
O=C(NC1CCCCC1)c1cc2ccccc2oc1=O,,Not Active,
COc1ccc(NC(=O)c2cc3ccc(OCc4ccccc4)c(C)c3oc2=O)cc1OC,48.9 µM,,
CN(C(=O)c1cc2ccc(OCc3ccccc3)cc2oc1=O)c1ccccc1,,Not Active,
CC(C)CNC(=O)c1cc2ccc(OCc3ccccc3)cc2oc1=O,58.6 µM,,
COc1ccc(NC(=O)c2cc3ccc(OCc4ccc(F)cc4)cc3oc2=O)cc1OC,49.2 µM,,
COc1cc(NC(=O)c2cc3ccc(OCc4ccccc4)cc3oc2=O)cc(OC)c1,52.9 µM,,
O=C(NCc1ccccc1)c1cc2ccc(OCc3ccccc3)cc2oc1=O,,Not Active,
N#Cc1c(F)c(F)c(NC(=O)c2cc3ccc(OCc4ccccc4)cc3oc2=O)c(F)c1F,61.4 µM,,
O=C(Nc1ccccc1Cc1ccccc1)c1cc2ccc(OCc3ccccc3)cc2oc1=O,51.9 µM,,
O=C(NC1CCCCC1)c1cc2ccc(OCc3ccccc3)cc2oc1=O,,Not Active,
O=C(Nc1c(F)c(F)c(F)c(F)c1F)c1cc2ccccc2oc1=O,,Not Active,
Cc1cccc(Cl)c1NC(=O)c1cc2ccc(OCc3ccc(F)cc3)cc2oc1=O,59.6 µM,,
CC(C)CNC(=O)c1cc2ccccc2oc1=O,,Not Active,
CC(C)c1ccc(NC(=O)c2cc3ccc(OCc4ccc(F)cc4)cc3oc2=O)cc1,,Not Active,IC50 [3]: Not Active
N#Cc1c(F)c(F)c(NC(=O)c2cc3ccccc3oc2=O)c(F)c1F,16 µM,,
O=C(Nc1ccccc1Cc1ccccc1)c1cc2ccc(OCc3ccc(F)cc3)cc2oc1=O,55.8 µM,,Ratio IC50 (Homo sapiens): < 0.56; IC50 [3]: Not Active
CN(Cc1ccccc1)C(=O)c1cc2ccccc2oc1=O,,Not Active,IC50 [3]: Not Active
O=C(NCCN1CCOCC1)c1ccc(Cl)cc1 [MOCLOBEMIDE],,,IC50 [4]: Not Active
N#Cc1c(F)c(F)c(NC(=O)c2cc3ccc(OCc4ccc(F)cc4)cc3oc2=O)c(F)c1F,58.5 µM,,
COc1ccc(NC(=O)c2cc3ccc(OCc4ccccc4)cc3oc2=O)cc1OC,,Not Active,

# Now from value to compound, other results behind:
IC50 [1],IC50 [2],SMILES,further results
15.1 µM,,CC(C)c1ccc(NC(=O)c2cc3ccccc3oc2=O)cc1,
18.8 µM,,Cc1ccc(NC(=O)c2cc3ccccc3oc2=O)cc1C,
9.33 µM,,CS(=O)(=O)c1ccc(NC(=O)c2cc3ccccc3oc2=O)cc1,
,Not Active,CN(C(=O)c1cc2ccccc2oc1=O)c1ccccc1,
13.1 µM,,O=C(Nc1ccc(F)cc1)c1cc2ccccc2oc1=O,
9.79 µM,,Cc1cccc(C)c1NC(=O)c1cc2ccccc2oc1=O,
15.7 µM,,CCc1ccc(NC(=O)c2cc3ccccc3oc2=O)cc1,
9.97 µM,,O=C(O)c1ccc(NC(=O)c2cc3ccccc3oc2=O)cc1,
,Not Active,COc1cccc(NC(=O)c2cc3ccccc3oc2=O)c1,
17.6 µM,,Cc1cc(C)cc(NC(=O)c2cc3ccccc3oc2=O)c1,
,Not Active,O=C(Nc1cccc(C(F)(F)F)c1)c1cc2ccccc2oc1=O,
,Not Active,O=C(NCCc1ccccc1)c1cc2ccccc2oc1=O,IC50 [3]: Not Active
9.67 µM,,O=C(Cl)c1ccc(NC(=O)c2cc3ccccc3oc2=O)cc1,Ratio IC50 (Homo sapiens): < 0.1; IC50 [3]: Not Active
,Not Active,O=C(Nc1ccc(O)cc1)c1cc2ccccc2oc1=O,
14.5 µM,,Cc1cccc(NC(=O)c2cc3ccccc3oc2=O)c1,
,Not Active,O=C(Nc1ccccc1Cc1ccccc1)c1cc2ccccc2oc1=O,
,Not Active,O=C(Nc1cccc(F)c1)c1cc2ccccc2oc1=O,

IC50 [1],IC50 [2],SMILES,further results
,Not Active,NCCNC(=O)c1cc2ccccc2oc1=O,
19.5 µM,,Cc1ccc(NC(=O)c2cc3ccccc3oc2=O)cc1,
15.9 µM,,Cc1ccc(C)c(NC(=O)c2cc3ccccc3oc2=O)c1,
,Not Active,Cc1cccc(Cl)c1NC(=O)c1cc2ccccc2oc1=O,
,Not Active,C#CCNC(=O)c1cc2ccccc2oc1=O,IC50 [3]: Not Active
16 µM,,CCOC(=O)c1ccc(NC(=O)c2cc3ccccc3oc2=O)cc1,Ratio IC50 (Homo sapiens): < 0.16; IC50 [3]: Not Active
12.3 µM,,Cc1ccc(NC(=O)c2cc3ccccc3oc2=O)c(C)c1,
,Not Active,CC(C)NC(=O)c1cc2ccccc2oc1=O,
61.5 µM,,COc1cc(NC(=O)c2cc3ccccc3oc2=O)cc(OC)c1,
9.45 µM,,COc1ccc(NC(=O)c2cc3ccccc3oc2=O)cc1OC,
14.8 µM,,CSc1ccc(NC(=O)c2cc3ccccc3oc2=O)cc1,
60.9 µM,,CC(C)c1ccc(NC(=O)c2cc3ccc(OCc4ccccc4)cc3oc2=O)cc1,
,Not Active,COc1ccc(NC(=O)c2cc3ccccc3oc2=O)cc1,
12.8 µM,,O=C(Nc1c(F)cccc1F)c1cc2ccccc2oc1=O,
20.6 µM,,Cc1cccc(NC(=O)c2cc3ccccc3oc2=O)c1C,
13.1 µM,,O=C(Nc1ccccc1)c1cc2ccccc2oc1=O,
,Not Active,O=C(NCc1ccccc1)c1cc2ccccc2oc1=O,
